In ChEMBL document CHEMBL4382192, “Discovery of a potent dual ALK and EGFR T790M inhibitor” (Eur J Med Chem, 2017):

Experiments:
[1] = Drug uptake in mouse lung at 10 mg/kg, po after 8 hrs; format: ADME, organism-based; details: read-out: Drug uptake
[2] = molecular target: Myotonin-protein kinase (Homo sapiens) (UniProt Q09013); test: Binding affinity to wild-type human partial length DMPK (V47 to V415 residues) expressed in bacterial expression system assessed as residual binding level at 1 uM by Kinomescan method relative to control
Myotonin-protein kinase (Homo sapiens), sequence (Q09013 whole entry, the tested form may be a part): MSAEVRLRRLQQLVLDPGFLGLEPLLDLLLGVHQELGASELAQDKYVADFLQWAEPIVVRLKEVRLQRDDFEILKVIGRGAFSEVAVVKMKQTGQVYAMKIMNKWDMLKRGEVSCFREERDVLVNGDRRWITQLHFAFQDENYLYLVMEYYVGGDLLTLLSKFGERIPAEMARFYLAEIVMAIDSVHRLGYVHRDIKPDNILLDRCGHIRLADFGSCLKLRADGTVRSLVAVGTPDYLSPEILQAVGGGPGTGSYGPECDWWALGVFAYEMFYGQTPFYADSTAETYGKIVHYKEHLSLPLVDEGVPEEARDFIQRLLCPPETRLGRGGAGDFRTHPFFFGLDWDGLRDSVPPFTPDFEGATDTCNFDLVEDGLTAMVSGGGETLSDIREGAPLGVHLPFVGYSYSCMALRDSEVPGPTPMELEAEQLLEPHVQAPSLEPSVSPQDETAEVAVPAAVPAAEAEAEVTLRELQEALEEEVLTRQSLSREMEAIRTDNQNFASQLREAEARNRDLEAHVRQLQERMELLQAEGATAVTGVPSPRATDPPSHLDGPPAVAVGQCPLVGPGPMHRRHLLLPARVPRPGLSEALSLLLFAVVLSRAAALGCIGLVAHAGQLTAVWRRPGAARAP

[3] = molecular target: Inhibitor of nuclear factor kappa-B kinase subunit alpha (Homo sapiens) (UniProt O15111); test: Binding affinity to wild-type human full length IKK-alpha (M1 to E745 residues) expressed in mammalian expression system assessed as residual binding level at 1 uM by Kinomescan method relative to control
Inhibitor of nuclear factor kappa-B kinase subunit alpha (Homo sapiens), sequence (O15111 whole entry, the tested form may be a part): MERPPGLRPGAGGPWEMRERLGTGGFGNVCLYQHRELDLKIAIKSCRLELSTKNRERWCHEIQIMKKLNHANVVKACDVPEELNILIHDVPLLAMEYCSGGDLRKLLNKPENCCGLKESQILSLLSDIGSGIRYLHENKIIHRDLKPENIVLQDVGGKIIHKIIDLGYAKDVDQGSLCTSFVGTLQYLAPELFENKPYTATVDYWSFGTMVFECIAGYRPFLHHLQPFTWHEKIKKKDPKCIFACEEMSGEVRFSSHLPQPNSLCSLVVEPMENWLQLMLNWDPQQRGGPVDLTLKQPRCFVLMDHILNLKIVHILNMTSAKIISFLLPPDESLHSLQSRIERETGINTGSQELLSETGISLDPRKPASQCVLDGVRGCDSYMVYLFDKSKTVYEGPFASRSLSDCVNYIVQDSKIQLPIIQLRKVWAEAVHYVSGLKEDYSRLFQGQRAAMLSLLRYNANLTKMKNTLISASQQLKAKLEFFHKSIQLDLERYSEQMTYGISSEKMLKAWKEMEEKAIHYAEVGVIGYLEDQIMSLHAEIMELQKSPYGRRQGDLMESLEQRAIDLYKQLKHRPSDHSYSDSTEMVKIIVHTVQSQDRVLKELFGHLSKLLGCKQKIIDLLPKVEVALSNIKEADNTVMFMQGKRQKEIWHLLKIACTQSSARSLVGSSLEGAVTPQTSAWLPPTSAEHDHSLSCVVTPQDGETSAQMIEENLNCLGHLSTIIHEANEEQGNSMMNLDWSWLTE
How it was run: (§1)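 Single-point kinome-wide KINOMEscan binding panel, test compound at 1 μM, run by the provider's standard protocol.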

[4] = test system: ALK tyrosine kinase receptor (Homo sapiens), Q9UM73 [C1156Y]; test: Binding affinity to wild-type human partial length ALK C1156Y mutant (I1088 to E1409 residues) expressed in mammalian expression system assessed as residual binding level at 1 uM by Kinomescan method relative to control
ALK tyrosine kinase receptor (Homo sapiens), Q9UM73 [C1156Y], sequence (Q9UM73 whole entry C1156Y, looked up, the tested form may be a part): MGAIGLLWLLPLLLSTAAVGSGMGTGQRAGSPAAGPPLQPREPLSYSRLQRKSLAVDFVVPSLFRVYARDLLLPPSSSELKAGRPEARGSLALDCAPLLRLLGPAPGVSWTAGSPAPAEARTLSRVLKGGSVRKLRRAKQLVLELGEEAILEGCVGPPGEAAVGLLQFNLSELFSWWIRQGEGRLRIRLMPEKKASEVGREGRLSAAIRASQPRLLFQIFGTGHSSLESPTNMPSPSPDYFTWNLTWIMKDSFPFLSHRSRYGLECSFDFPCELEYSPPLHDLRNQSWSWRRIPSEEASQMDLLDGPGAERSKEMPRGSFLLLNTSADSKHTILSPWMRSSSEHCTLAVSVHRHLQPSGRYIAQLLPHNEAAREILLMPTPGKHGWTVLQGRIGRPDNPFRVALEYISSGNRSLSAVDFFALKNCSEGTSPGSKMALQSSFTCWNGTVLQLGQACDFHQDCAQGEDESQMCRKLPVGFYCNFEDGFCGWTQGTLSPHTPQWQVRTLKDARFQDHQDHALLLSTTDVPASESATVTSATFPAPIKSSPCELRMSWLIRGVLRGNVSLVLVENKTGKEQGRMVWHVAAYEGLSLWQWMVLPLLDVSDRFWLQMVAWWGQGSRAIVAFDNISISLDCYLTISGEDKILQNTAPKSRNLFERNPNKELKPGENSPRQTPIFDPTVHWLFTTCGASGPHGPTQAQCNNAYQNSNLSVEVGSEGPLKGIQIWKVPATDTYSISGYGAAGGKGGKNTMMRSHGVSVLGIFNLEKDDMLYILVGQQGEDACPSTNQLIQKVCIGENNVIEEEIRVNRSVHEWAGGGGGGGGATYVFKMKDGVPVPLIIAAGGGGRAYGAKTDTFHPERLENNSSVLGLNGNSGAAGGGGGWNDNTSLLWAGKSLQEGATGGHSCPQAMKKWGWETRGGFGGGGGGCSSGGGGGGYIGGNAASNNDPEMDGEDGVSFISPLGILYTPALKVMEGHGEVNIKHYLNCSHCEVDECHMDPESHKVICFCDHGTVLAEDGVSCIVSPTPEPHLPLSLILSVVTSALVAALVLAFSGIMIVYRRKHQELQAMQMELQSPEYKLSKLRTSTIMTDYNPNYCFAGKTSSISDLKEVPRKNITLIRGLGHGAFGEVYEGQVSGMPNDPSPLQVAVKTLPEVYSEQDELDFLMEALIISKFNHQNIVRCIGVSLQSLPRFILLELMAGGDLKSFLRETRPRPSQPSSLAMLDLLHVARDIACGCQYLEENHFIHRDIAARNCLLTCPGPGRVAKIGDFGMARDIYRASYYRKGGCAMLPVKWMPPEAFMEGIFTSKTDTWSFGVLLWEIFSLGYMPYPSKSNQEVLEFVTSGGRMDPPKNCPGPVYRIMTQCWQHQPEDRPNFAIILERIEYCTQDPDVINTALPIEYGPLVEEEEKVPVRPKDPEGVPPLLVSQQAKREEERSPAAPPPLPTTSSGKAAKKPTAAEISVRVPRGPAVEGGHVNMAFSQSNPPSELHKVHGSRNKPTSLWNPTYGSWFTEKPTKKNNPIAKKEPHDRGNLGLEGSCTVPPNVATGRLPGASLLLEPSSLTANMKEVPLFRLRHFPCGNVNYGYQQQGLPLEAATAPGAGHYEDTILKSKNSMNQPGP

[5] = molecular target: Activin receptor type-2B (Homo sapiens) (UniProt Q13705); test: Binding affinity to wild-type human ACVR2B (H169 to D504 residues) expressed in bacterial expression system assessed as residual binding level at 1 uM by Kinomescan method relative to control
[6] = molecular target: Serine/threonine-protein kinase NIM1 (Homo sapiens) (UniProt Q8IY84); test: Binding affinity to wild-type human partial length NIM1 (Q44 to N355 residues) expressed in mammalian expression system assessed as residual binding level at 1 uM by Kinomescan method relative to control
[7] = molecular target: Hormonally up-regulated neu tumor-associated kinase (Homo sapiens) (UniProt P57058); test: Binding affinity to wild-type human partial length HUNK (A31 to K354 residues) expressed in bacterial expression system assessed as residual binding level at 1 uM by Kinomescan method relative to control
[8] = test system: Receptor-type tyrosine-protein kinase FLT3 (Homo sapiens), P36888 [K663Q]; test: Binding affinity to human partial length FLT3 K663Q mutant (V592 to Y969 residues) expressed in bacterial expression system assessed as residual binding level at 1 uM by Kinomescan method relative to control
How it was run: (§2)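 Kinome-wide selectivity panel run by the KINOMEscan method, with the test compound at a single concentration of 1 μM. Wild-type and mutant kinases were profiled in the same screen.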

[9] = test system: Tyrosine-protein kinase ABL1 (Homo sapiens), P00519 [F317L]; test: Binding affinity to human phosphorylated ABL1 F317L mutant (S229 to K512 residues) expressed in mammalian expression system assessed as residual binding level at 1 uM by Kinomescan method relative to control; how it was run: as §2
[10] = molecular target: Myosin light chain kinase, smooth muscle (Homo sapiens) (UniProt Q15746); test: Binding affinity to wild-type human full length MYLK (M854 to E1845 residues) expressed in mammalian expression system assessed as residual binding level at 1 uM by Kinomescan method relative to control; how it was run: as §1
[11] = molecular target: Rho-associated protein kinase 2 (Homo sapiens) (UniProt O75116); test: Binding affinity to wild-type human partial length ROCK2 (M1 to T431 residues) expressed in mammalian expression system assessed as residual binding level at 1 uM by Kinomescan method relative to control
[12] = molecular target: RAC-beta serine/threonine-protein kinase (Homo sapiens) (UniProt P31751); test: Binding affinity to wild-type human partial length AKT2 expressed in bacterial expression system assessed as residual binding level at 1 uM by Kinomescan method relative to control
RAC-beta serine/threonine-protein kinase (Homo sapiens), sequence (P31751 whole entry, the tested form may be a part): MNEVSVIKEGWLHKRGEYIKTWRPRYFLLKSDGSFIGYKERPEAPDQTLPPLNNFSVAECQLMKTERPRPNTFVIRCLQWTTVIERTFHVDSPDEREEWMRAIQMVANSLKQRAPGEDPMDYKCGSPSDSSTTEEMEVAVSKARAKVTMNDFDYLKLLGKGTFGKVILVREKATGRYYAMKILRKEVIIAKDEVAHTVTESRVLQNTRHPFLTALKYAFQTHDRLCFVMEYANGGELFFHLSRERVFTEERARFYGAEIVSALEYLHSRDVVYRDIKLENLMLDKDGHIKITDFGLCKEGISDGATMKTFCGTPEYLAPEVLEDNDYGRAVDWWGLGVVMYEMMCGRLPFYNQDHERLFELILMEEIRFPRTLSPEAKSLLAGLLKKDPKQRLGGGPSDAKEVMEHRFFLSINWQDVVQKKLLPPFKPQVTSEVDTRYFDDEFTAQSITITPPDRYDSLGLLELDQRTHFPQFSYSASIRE

[13] = molecular target: Mitogen-activated protein kinase 11 (Homo sapiens) (UniProt Q15759); test: Binding affinity to wild-type human full length p38-beta (M1 to Q364 residues) expressed in bacterial expression system assessed as residual binding level at 1 uM by Kinomescan method relative to control
[14] = molecular target: Wee1-like protein kinase (Homo sapiens) (UniProt P30291); test: Binding affinity to wild-type human partial length WEE1 (M291 to K575 residues) expressed in bacterial expression system assessed as residual binding level at 1 uM by Kinomescan method relative to control
Wee1-like protein kinase (Homo sapiens), sequence (P30291 whole entry, looked up, the tested form may be a part): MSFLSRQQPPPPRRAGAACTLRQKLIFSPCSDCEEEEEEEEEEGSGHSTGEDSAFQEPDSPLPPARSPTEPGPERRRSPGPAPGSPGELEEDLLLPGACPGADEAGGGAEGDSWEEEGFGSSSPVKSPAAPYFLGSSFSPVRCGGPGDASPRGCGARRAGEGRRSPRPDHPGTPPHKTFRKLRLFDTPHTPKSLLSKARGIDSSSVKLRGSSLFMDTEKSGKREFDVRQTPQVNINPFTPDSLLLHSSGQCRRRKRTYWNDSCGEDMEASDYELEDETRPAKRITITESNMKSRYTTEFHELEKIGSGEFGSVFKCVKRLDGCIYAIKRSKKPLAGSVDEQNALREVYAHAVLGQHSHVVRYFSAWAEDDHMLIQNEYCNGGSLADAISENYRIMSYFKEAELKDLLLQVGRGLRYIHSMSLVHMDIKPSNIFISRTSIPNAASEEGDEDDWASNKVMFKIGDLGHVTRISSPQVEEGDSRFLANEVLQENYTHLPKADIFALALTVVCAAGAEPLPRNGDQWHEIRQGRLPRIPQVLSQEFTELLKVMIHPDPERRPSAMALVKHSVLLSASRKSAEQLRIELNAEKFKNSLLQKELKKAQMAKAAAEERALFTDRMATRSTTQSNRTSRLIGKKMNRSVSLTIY

[15] = molecular target: Serine/threonine-protein kinase tousled-like 1 (Homo sapiens) (UniProt Q9UKI8); test: Binding affinity to wild-type human partial length TLK1 (K447 to A754 residues) expressed in bacterial expression system assessed as residual binding level at 1 uM by Kinomescan method relative to control
[16] = molecular target: Megakaryocyte-associated tyrosine-protein kinase (Homo sapiens) (UniProt P42679); test: Binding affinity to wild-type human full length CTK (M43 to P508 residues) expressed in mammalian expression system assessed as residual binding level at 1 uM by Kinomescan method relative to control
[17] = molecular target: Mitogen-activated protein kinase 8 (Homo sapiens) (UniProt P45983); test: Binding affinity to wild-type human full length JNK1 (M1 to Q384 residues) expressed in mammalian expression system assessed as residual binding level at 1 uM by Kinomescan method relative to control; how it was run: as §1
[18] = test system: Tyrosine-protein kinase ABL1 (Homo sapiens), P00519 [Q252H]; test: Binding affinity to human non-phosphorylated ABL1 Q252H mutant (S229 to K512 residues) expressed in mammalian expression system assessed as residual binding level at 1 uM by Kinomescan method relative to control; how it was run: as §2
[19] = Drug uptake in mouse plasma at 2 mg/kg, iv after 2 hrs; format: ADME, organism-based
[20] = molecular target: Ribosomal protein S6 kinase alpha-3 (Homo sapiens) (UniProt P51812); test: Binding affinity to wild-type human partial length C-terminal RSK2 kinase domain 2 (V402 to S715 residues) expressed in mammalian expression system assessed as residual binding level at 1 uM by Kinomescan method relative to control
[21] = molecular target: Dual specificity mitogen-activated protein kinase kinase 4 (Homo sapiens) (UniProt P45985); test: Binding affinity to wild-type human partial length MEK4 (S84 to D399 residues) expressed in mammalian expression system assessed as residual binding level at 1 uM by Kinomescan method relative to control
[22] = molecular target: Casein kinase I isoform alpha (Homo sapiens) (UniProt P48729); test: Binding affinity to wild-type human partial length CSNK1A1 (M1 to L450 residues) expressed in mammalian expression system assessed as residual binding level at 1 uM by Kinomescan method relative to control
[23] = molecular target: Aurora kinase C (Homo sapiens) (UniProt Q9UQB9); test: Binding affinity to wild-type human full length AURKC (M1 to S275 residues) expressed in bacterial expression system assessed as residual binding level at 1 uM by Kinomescan method relative to control
Aurora kinase C (Homo sapiens), sequence (Q9UQB9 whole entry, the tested form may be a part): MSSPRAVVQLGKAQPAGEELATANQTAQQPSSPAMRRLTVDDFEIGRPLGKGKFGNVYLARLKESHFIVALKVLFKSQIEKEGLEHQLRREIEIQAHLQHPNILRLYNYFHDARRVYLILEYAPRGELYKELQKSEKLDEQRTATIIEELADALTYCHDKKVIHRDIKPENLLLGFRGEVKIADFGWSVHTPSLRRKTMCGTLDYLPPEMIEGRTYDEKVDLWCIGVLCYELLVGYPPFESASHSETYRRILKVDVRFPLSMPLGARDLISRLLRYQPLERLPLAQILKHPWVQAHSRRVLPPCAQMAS

[24] = molecular target: Tyrosine-protein kinase Tec (Homo sapiens) (UniProt P42680); test: Binding affinity to wild-type human partial length TEC (L341 to D620 residues) expressed in bacterial expression system assessed as residual binding level at 1 uM by Kinomescan method relative to control
Tyrosine-protein kinase Tec (Homo sapiens), sequence (P42680 whole entry, the tested form may be a part): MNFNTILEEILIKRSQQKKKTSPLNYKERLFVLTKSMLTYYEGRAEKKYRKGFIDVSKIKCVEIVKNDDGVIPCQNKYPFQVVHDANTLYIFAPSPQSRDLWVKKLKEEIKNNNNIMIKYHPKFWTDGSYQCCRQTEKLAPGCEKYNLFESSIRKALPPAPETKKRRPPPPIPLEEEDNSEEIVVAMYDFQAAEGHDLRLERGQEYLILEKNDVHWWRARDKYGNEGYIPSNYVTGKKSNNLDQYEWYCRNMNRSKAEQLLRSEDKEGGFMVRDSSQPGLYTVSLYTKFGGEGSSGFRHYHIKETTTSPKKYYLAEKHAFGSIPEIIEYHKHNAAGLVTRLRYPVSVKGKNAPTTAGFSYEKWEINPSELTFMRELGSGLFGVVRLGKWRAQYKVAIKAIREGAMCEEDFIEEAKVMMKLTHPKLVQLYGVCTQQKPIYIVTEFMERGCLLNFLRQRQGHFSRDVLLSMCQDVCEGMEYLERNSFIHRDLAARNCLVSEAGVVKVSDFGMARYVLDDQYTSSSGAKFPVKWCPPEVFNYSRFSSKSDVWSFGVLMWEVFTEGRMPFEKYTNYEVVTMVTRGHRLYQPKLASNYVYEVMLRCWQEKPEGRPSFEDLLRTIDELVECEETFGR

[25] = molecular target: Dual specificity mitogen-activated protein kinase kinase 5 (Homo sapiens) (UniProt Q13163); test: Binding affinity to wild-type human partial length MEK5 (L98 to P448 residues) expressed in mammalian expression system assessed as residual binding level at 1 uM by Kinomescan method relative to control

**Q.** Which results are given for `C=CC(=O)Nc1cc(Nc2ncc(Cl)c(Nc3ccccc3S(=O)(=O)C(C)C)n2)c(OC)cc1N(C)CCN(C)C`?
**A.** concentration at 8 h [1]: 0.74 µM; Activity [2]: 91%; Activity [3]: 96%; Activity [4]: 0.2%; Activity [5]: 96%; Activity [6]: 100%; Activity [7]: 39%; Activity [8]: 2.5%; Activity [9]: 2.9%; Activity [10]: 1.3%; Activity [11]: 96%; Activity [12]: 94%; Activity [13]: 96%; Activity [14]: 94%; Activity [15]: 68%; Activity [16]: 98%; Activity [17]: 59%; Activity [18]: 1.9%; concentration at 2 h [19]: 0.1 µM; Activity [20]: 75%; Activity [21]: 100%; Activity [22]: 74%; Activity [23]: 8.2%; Activity [24]: 1%; Activity [25]: 28%
